Rows were chosen to be rich in hits. Some 0.62% of all compounds tested hit in one or more screens of this group.
ABCB1 inh = human ABCB1 inhibition, ABCG2 as counter-screen | P08183 | CCRF-Adr cells, JC-1 efflux, flow cytometry | inhibition, % at 6.6 µM | hit rate 0.067% among 190,000 | AID 1326; in the data active = inhibition above about 40%;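 note: 0% = vehicle and 100% = reference inhibitor; higher value means more JC-1 retained so stronger ABCB1 efflux block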
Arbovirus anti = arbovirus infection inhibition | arbovirus infection cell-based antiviral screen | inhibition, % at 10 µM | hit rate 0.37% among 200,000 | AID 1251; in the data active = inhibition above about 30%
MDM2 E3 inh = blocks human Mdm2 ubiquitin ligase activity. AID 1230. signal enhancement, % at 5 µM. Q00987. cell-based MDM2 ubiquitination luciferase reporter, 2 h; 0 = plate control, 100 = twice control, blank-subtracted. hit rate 0.11% among 210,000;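 active = signal enhancement of 30% or more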;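 note: luminescence tracks abundance of the self-degrading MDM2-luciferase fusion protein; higher signal means inhibition of MDM2 E3 ligase activity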
Target sequence (Q00987 whole entry, looked up, the tested form may be a part): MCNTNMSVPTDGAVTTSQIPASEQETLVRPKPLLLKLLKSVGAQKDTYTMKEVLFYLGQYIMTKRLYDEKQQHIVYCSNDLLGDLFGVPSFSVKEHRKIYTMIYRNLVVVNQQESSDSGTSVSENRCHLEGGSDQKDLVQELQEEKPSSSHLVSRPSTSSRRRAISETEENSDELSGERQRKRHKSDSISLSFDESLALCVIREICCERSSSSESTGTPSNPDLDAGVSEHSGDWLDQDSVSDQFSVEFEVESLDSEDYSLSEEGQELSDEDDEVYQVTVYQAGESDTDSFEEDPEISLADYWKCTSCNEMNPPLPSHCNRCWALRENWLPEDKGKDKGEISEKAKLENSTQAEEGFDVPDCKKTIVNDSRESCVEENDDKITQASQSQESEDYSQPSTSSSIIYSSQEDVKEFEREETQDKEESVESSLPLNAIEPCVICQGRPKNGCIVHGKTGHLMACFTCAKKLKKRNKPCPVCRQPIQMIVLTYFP
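Test system: mammalian cells stably expressing self-ubiquitinating, self-degrading MDM2 E3–luciferase fusion; Amount: 2000 cells in each well; Medium: DMEM; Schedule: 4 h settle plus 2 h compound, 37 °C; Technique: SteadyLite luciferase luminescence after 15 min room-temperature reagent incubation; Benchmarks: plate control and blank wells.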
Rad51 HR inh = Rad51 (human) homologous recombination inhibition; inhibition, % at 10 µM; hit rate 0.085% among 200,000; hRad51 DNA strand exchange, fluorescence dequenching; AID 1385;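 active = inhibition above 40% at the single screening dose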;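 note: 0% = DMSO control wells and 100% = blanks with heterologous ssDNA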
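Material: human Rad51–ssDNA filaments; Probe or stimulus: labelled 47-mer dsDNA for strand exchange; Doses: single 10 µM dose; Incubation: 37 °C 15-min filament assembly, 30-min compound preincubation, 15-min exchange; Technique: FRET fluorescence dequenching, excitation 485 nm, emission 520 nm; Measure: Fluorescence-based percent inhibition, control- and blank-normalised; Benchmarks: plate control and blank wells.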
ABCG2 block = human ABCG2 inhibition, ABCB1 as counter-screen | inhibition, % at 6.6 µM | AID 1325 | Q9UNQ0 | hit rate 0.1% among 190,000 | IgMXP3 cells, JC-1 efflux, flow cytometry;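 active = inhibition above 80%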;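 note: 0% = DMSO and 100% = nicardipine control wells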
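Test system: ABCG2 IgMXP3 and barcoded ABCB1 CCRF-Adr cell mix; Schedule: cells with compound and JC-1, 10 min at 25 °C, rotating, no wash; Technique: flow cytometry of retained JC-1 fluorescence; Measure: % inhibition of efflux relative to nicardipine and DMSO; Controls: nicardipine high and DMSO low controls.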
ABCB1 confirm = confirmation of human ABCB1 transporter inhibitors, ABCG2 counter-screen; inhibition, % at 6.6 µM; shares compounds with ABCG2 block; hit rate 7% among 270; CCRF-Adr cells, JC-1 efflux, flow cytometry;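 active = inhibition of pump activity above 50%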;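 note: 0% = DMSO and 100% = nicardipine full pump inhibition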
ABCG2 confirm = confirmation of human ABCG2 transporter inhibitors, ABCB1 counter-screen. shares compounds with ABCG2 block. IgMXP3 cells, JC-1 efflux, flow cytometry. hit rate 6% among 270. inhibition, % at 6.6 µM;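 active = inhibition above 50%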;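 note: 0% = DMSO wells and 100% = nicardipine pump inhibitor wells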
IgMXP3 autofluor = counter-screen for ABCG2 inhibitors: compound fluorescence in IgMXP3 cells; shares compounds with ABCG2 block; compound autofluorescence 488/530 nm, flow; hits give high values; fluorescence at 6.6 µM; hit rate 30% among 270;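 active = fluorescence in ABCG2-expressing cells above the plate's control-well mean plus 3 SD, cut at about 15 in these data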;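 note: median cell fluorescence with compound minus that of DMSO-treated control cells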
CCRF-Adr fluor = counter-screen for ABCB1 inhibitors: compound fluorescence in CCRF-Adr cells | shares compounds with ABCG2 block | compound autofluorescence 488/530 nm, flow cytometry; hits give high values | fluorescence at 6.6 µM | hit rate 30% among 270 | AID 1483;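 active = fluorescence beyond the plate control mean plus 3 SD, with a fluorescence-to-maximum score over 2, cut at about 25 in these data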
* = called active by the depositor; i = inactive; nt = no result shown.

SMILES	ABCB1 inh	Arbovirus anti	MDM2 E3 inh	Rad51 HR inh	ABCG2 block	ABCB1 confirm	ABCG2 confirm	IgMXP3 autofluor	CCRF-Adr fluor
CC(=O)Nc1ccc(S(=O)(=O)NCC(=O)OCC(=O)N2CCCc3ccccc32)cc1	0.7	0.2	-8.1	nt	1.5	nt	nt	nt	nt
CCCC(=O)Nc1nc(-c2ccc(Cl)s2)cs1	-0.2	14.3	-22.6	5.9	1.2	nt	nt	nt	nt
COC(=O)c1ccc([C@@H]2C[C@H]3CN(Cc4cccnc4)C(=O)[C@]34CCCN24)cc1	0.4	1.7	-1.2	4.5	0.4	nt	nt	nt	nt
OCCC#Cc1ccc(CN2CCN(Cc3ccccc3)C(CCO)C2)cc1 (configuration not stated)	13.6	1.0	-6.3	3.8	89.3*	2.8	3.9	4.26	12.8
O=C1/C(=C/c2ccc(N3CCOCC3)o2)SC(=Nc2ccccc2)N1CCc1c[nH]c2ccccc12	81.2*	-39.7	19.2	i	127.4*	2.6	0.1	76.9*	192*
CCOC(=O)c1sc2cc([N+](=O)[O-])cc(SCC(C)C)c2c1N	31.6	0.7	5.4	-137.6	59.9	23.4	-7.2	81.6*	129*
COc1cc(C(=O)NC(CCSC)C(=O)OCc2cc([N+](=O)[O-])cc3c2OCOC3)cc(OC)c1OC (configuration not stated)	58.4*	0.0	-3.2	-1.9	24.7	20.5	12.9	1.91	0.01
CCOc1ccc(OCC)c(NC(=O)CN2CCN(c3ccc(C)cc3C)CC2)c1	2.7	3.3	-17.7	nt	80.9*	10.6	31.8	8.76	-1.84
Cc1cccc(C(=O)NC(CC(=O)O)c2ccc(OC3CCCC3)cc2)c1[N+](=O)[O-] (configuration not stated)	0.4	2.0	-1.7	43.7*	1.1	nt	nt	nt	nt
N#Cc1c(N)nc(SCC(=O)NC2CCCCC2)c(C#N)c1-c1ccc(Cl)cc1	0.0	-7.4	-7.2	-0.8	1.8	nt	nt	nt	nt
COc1ccccc1OCCCCOc1ccccc1C(C)=O	0.8	14.1	nt	nt	16.0	nt	nt	nt	nt
COc1ccc(/C=C/c2nc(-c3ccccc3O)n[nH]2)cc1OC	-0.2	30.2*	-12.3	-5.0	16.8	nt	nt	nt	nt
COc1cc(OC)cc(C(=O)N[C@H](C(=O)Nc2nc(-c3cc(OC)ccc3OC)cs2)C(C)C)c1	4.7	-8.0	-14.2	1.5	46.6	5.6	35.3	-1.79	-3.84
CC(=O)/C=C1/SC(CC(=O)O)C(=O)N1c1ccccc1 (configuration not stated)	0.7	5.4	-0.6	-1.4	7.8	nt	nt	nt	nt
Cc1ccnc(N/C=C(\C#N)c2nc(-c3cccc(Br)c3)cs2)c1	46.8*	-9.5	6.3	i	43.5	16.4	9.4	41.7*	161*
CC(C)NC(=O)c1sc2nc(-c3cccs3)cc(-c3cccs3)c2c1N	2.8	3.2	1.4	-38.2	1.1	nt	nt	nt	nt
O=C(Nc1ccccc1)Nc1nc(-c2ccc(F)cc2)cs1	1.3	3.0	11.3	19.3	81.1*	-0.7	18.9	1.11	22.1
Cc1ccc(S(=O)(=O)Oc2ccc(C)cc2/C=N/N=C2\NC(=O)C(C)S2)cc1 (configuration not stated)	0.9	30.3*	-3.9	4.8	12.9	nt	nt	nt	nt
Nc1c(-c2ccccc2)c(CSc2nc3ccccc3[nH]2)nn1-c1ccc(Cl)cc1	43.4*	3.4	-9.7	20.1	28.4	29.1	24.7	-0.69	-3.04
O=C(NCc1ccccn1)Nc1ccc(Cl)c(Cl)c1	0.9	2.4	-9.0	-4.7	69.7	0.4	23.5	-1.34	-2.09
C=CC[n+]1ccc(/C=C2\C=Cc3cc(C)ccc3N2CC)c2ccccc21	-0.2	-22.2	-61.7	28.6	-5.3	nt	nt	nt	nt
COc1ccc(Cl)cc1NC(=O)COC(=O)CCCN1C(=O)c2ccccc2C1=O	1.5	-5.6	-10.1	-1.9	3.5	1.4	19.6	-1.39	0.16
O=C(c1ccc(Cl)s1)N1CCCC1	1.0	2.7	-1.2	-1.0	5.6	nt	nt	nt	nt
O=C(CN1C(=O)c2ccccc2S1(=O)=O)Nc1ccc(S(=O)(=O)N2CCCC2)cc1	0.2	1.1	-73.0	-1.5	0.1	nt	nt	nt	nt
O=c1/c(=C\c2cccnc2)sc2nc3ccccc3n12	1.6	1.8	2.1	2.1	80.9*	1.3	19.3	-1.34	-3.04
SMILES	ABCB1 inh	Arbovirus anti	MDM2 E3 inh	Rad51 HR inh	ABCG2 block	ABCB1 confirm	ABCG2 confirm	IgMXP3 autofluor	CCRF-Adr fluor
N#CC(C#N)=C1C=C2C=C(N3CCCCCC3)CCC2CC1 (configuration not stated)	115.6*	-12.7	7.1	i	55.5	138.5*	46.3	46.1*	131*
Cc1cc(-c2ccc(Cl)cc2Cl)c(C#N)c(=O)[nH]1	nt	nt	-8.3	nt	nt	nt	nt	nt	nt
COc1ccc2nc(SCc3ccccc3C)nc(C)c2c1	1.6	4.7	-14.2	17.5	89.7*	5.9	45.0	16*	7.11
N#Cc1ccc(COC(=O)c2ccc(N3CCCC3)c([N+](=O)[O-])c2)cc1	-0.1	19.4	-10.8	3.1	89.8*	4.5	37.5	-2.29	-4.44
Cc1cc(C)c(C#N)c(SCC(=O)c2cc(C)n(CCc3ccccc3)c2C)n1	0.6	10.8	-10.6	-5.5	5.3	nt	nt	nt	nt
N#Cc1c(NC(=O)C2CC=CCC2C(=O)O)sc2c1CCCCCC2 (configuration not stated)	0.9	8.4	-10.2	9.4	9.4	nt	nt	nt	nt
COc1ccc(/C=N/NC(=O)c2cccnc2)cc1CN1CCN(c2ccc(F)cc2)CC1	44.8*	-1.6	-2.6	nt	8.7	34.9	11.8	-1.84	-3.84
CC[n+]1c(/C=C2\Sc3ccccc3N2C)ccc2cccc(C)c21	29.7	-35.2	-32.0	i	151.4*	-181.9	18.1	273*	535*
CC(O)CNc1nc2c(c(=O)n(C)c(=O)n2C)n1Cc1cccc(Br)c1 (configuration not stated)	1.2	10.5	-19.5	5.9	91.3*	-37.9	34.9	11.8	114*
O=C(CCCCCn1c(=O)[nH]c2ccsc2c1=O)NCc1ccc2c(c1)OCO2	0.1	0.9	-5.6	-7.0	0.3	nt	nt	nt	nt
CCn1c(SCC(=O)N/N=C(/C)c2ccncc2)nc2ccccc21	nt	nt	-3.8	3.7	nt	nt	nt	nt	nt
O=C(Cn1nc(CNc2ccc(Br)cc2)[n+]2c1CCCCC2)c1ccc([N+](=O)[O-])cc1	nt	nt	-36.1	-2.8	nt	nt	nt	nt	nt
CC1CC1C(=O)Nc1nc(-c2cccs2)c(-c2cccs2)s1 (configuration not stated)	-0.9	3.9	-11.4	1.9	-1.8	nt	nt	nt	nt
